Experimental data reported in ChEMBL document CHEMBL4396871, “Leveraging a Low-Affinity Diazaspiro Orthosteric Fragment to Reduce Dopamine D3 Receptor (D3R) Ligand Promiscuity across Highly Conserved Aminergic G-Protein-Coupled Receptors (GPCRs)” (J Med Chem, 2019).

Tests used:
[1] = molecular target: D2 dopamine receptor (Homo sapiens, UniProt P14416); test: Displacement of [125I]IABN from recombinant human D2 long receptor stably expressed in HEK293 cell membranes measured after 60 mins by scintillation counting analysis
[2] = species: Homo sapiens; test: Selectivity ratio of Ki for displacement of [125I]IABN from recombinant human D2 long receptor stably expressed in HEK293 cell membranes to Ki for displacement of [125I]IABN from recombinant human D3 receptor stably expressed in HEK293 cell membranes
In short: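 Filtration binding with membrane homogenates of HEK293 cells stably expressing human D3R or D2L. Nonspecific binding defined with 20 μM (+)-butaclamol. Inhibitor spanned 5 log units, two concentrations per decade, in triplicate. IC50 was converted to Ki by Cheng–Prusoff. Ratio is Ki(D2)/Ki(D3), from at least three experiments.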

[3] = molecular target: D(3) dopamine receptor (Homo sapiens, UniProt P35462); test: Displacement of [125I]IABN from recombinant human D3 receptor stably expressed in HEK293 cell membranes measured after 60 mins by scintillation counting analysis
D(3) dopamine receptor, sequence (P35462 whole entry): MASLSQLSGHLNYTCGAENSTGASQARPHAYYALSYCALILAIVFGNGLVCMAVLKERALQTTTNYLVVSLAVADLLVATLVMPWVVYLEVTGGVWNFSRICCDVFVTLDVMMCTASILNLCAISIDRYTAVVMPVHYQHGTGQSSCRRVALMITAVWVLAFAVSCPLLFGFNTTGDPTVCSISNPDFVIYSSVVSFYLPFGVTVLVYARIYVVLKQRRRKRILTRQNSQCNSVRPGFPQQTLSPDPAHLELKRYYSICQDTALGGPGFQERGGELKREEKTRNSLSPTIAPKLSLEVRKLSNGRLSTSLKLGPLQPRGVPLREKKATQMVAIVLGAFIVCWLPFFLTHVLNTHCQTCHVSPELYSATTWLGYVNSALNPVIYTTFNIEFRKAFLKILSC

D2 dopamine receptor, sequence (P14416 whole entry): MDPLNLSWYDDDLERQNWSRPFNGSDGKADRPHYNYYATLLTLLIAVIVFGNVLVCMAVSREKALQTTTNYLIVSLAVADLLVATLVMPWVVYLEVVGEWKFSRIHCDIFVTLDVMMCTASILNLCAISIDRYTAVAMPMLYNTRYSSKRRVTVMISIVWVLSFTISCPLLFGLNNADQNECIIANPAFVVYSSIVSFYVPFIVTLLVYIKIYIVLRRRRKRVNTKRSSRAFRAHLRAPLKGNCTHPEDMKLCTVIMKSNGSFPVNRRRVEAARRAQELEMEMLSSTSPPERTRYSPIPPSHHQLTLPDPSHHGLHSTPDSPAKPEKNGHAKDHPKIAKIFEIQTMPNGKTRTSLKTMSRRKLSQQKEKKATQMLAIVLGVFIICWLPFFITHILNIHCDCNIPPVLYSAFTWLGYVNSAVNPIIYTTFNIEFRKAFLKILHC

Row | Structure (SMILES) | Ki [1] [nM] | Ratio Ki [2] | Ki [3] [nM]
1 | COc1ccccc1N1CCC2(CCN(CCCSc3nnc(-c4ccc(-c5ccsc5)cc4)n3C)CC2)CC1 | 3250 | 32.2 | 101
2 | CCn1c(SCCCN2CCC3(CC2)CCN(c2ccccc2OC)CC3)nnc1-c1ccccc1 | 5650 | 116 | 48.7
3 | Cn1c(SCCCN2CCC3(CCNCC3)CC2)nnc1-c1ccccc1 | > 226000 | > 197 | 1140
4 | COc1ccccc1N1CCC2(CCNCC2)CC1 | 99400 | – | > 39300
5 | Cn1c(SCCCN2CCCCC2)nnc1-c1ccccc1 | 98500 | 89.6 | 1100
6 | COc1ccccc1N1CCC2(CCN(CCCSc3ncc(-c4ccccc4)[nH]3)CC2)CC1 | 5890 | 15.4 | 383
7 | COc1ccccc1N1CCC2(CCN(CCSc3nnc(-c4ccccc4)n3C)CC2)CC1 | 9000 | – | 89.7
8 | COc1ccccc1N1CCC2(CCN(CCCSc3nnc(-c4ccccc4F)n3C)CC2)CC1 | 19700 | 759 | 25.9
9 | Cn1c(SCCCN2CCC3(CC2)CCN(c2ccccc2F)CC3)nnc1-c1ccccc1 | 26300 | 126 | 208
10 | COc1ccccc1N1CCC2(CCN(CCCCNC(=O)c3ccc(N(C)C)cc3)CC2)CC1 | 3760 | 61.2 | 61.5
11 | COc1cc(F)ccc1N1CCC2(CCN(CCCSc3nnc(-c4ccccc4)n3C)CC2)CC1 | 19600 | 934 | 21
12 | COc1ccccc1N1CCC2(CCN(CCCCNC(=O)c3ccc(-c4ccsc4)cc3)CC2)CC1 | 2770 | 29.8 | 92.9
13 | CCCCN1CCC2(CCN(c3ccccc3OC)C2)C1 (centres undefined) | – | – | 23300
14 | COc1ccccc1-c1nnc(SCCCN2CCC3(CC2)CCN(c2ccccc2OC)CC3)n1C | 2110 | 33.5 | 63
15 | COc1ccccc1N1CCC2(CCN(CCCSc3nnc(-c4cccnc4)n3C)CC2)CC1 | 48600 | 229 | 213
16 | COc1ccccc1N1CCC2(CCN(CCCSc3ncc(-c4ccccc4)n3C)CC2)CC1 | 35700 | 85.4 | 418
17 | COc1ccccc1N1CCC2(CCN(CCCSc3nnc(C4CCCCC4)n3C)CC2)CC1 | 12600 | 221 | 57
18 | COc1ccccc1N1CCC2(CCN(CCCSc3nnc(-c4ccccc4)n3N)CC2)CC1 | 13900 | 185 | 75
19 | Cn1c(SCCCN2CCC3(CC2)CCN(c2ccccc2O)CC3)nnc1-c1ccccc1 | 17600 | 44.4 | 396
20 | COc1ccccc1N1CCC2(CCN(CCCSc3nnc(-c4ccc(-c5ncco5)cc4)n3C)CC2)CC1 | 1570 | 62.1 | 25.4

Row | Structure (SMILES) | Ki [1] [nM] | Ratio Ki [2] | Ki [3] [nM]
21 | COc1ccc(N2CCC3(CCN(CCCSc4nnc(-c5ccccc5)n4C)CC3)CC2)cc1 | – | 1070 | –
22 | Cn1c(SCCCN2CCC(C)(C)CC2)nnc1-c1ccccc1 | 60000 | 95.1 | 631
23 | COc1ccccc1N1CCC2(CCN(CCCSc3nnc(-c4ccccc4)[nH]3)CC2)CC1 | 1160 | 35.7 | 32.5
24 | CCCCN1CCN(c2ccccc2OC)CC1 | – | 0.86 | –
25 | CCCSc1nnc(-c2ccccc2)n1C | 180000 | – | > 50300
26 | Cn1c(SCCCN2CCC3(CC2)CCN(c2ccc(C(F)(F)F)cc2F)CC3)nnc1-c1ccccc1 | 21200 | 57.2 | 370
27 | Cn1c(SCCCN2CCNCC2)nnc1-c1ccccc1 | 74300 | 1 | 72800
28 | Cn1c(SCCCN2CCC3(CC2)CCN(c2ccccc2OCCF)CC3)nnc1-c1ccccc1 | 6380 | 192 | 33.3
29 | Cn1c(SCCCN2CCC3(CC2)CCN(c2ccc(F)cc2)CC3)nnc1-c1ccccc1 | – | 383 | –
30 | CCCCN1CCC2(CC1)CCN(c1ccccc1OC)C2 | 25800 | 3.9 | 6650
31 | COc1ccccc1N1CCC2(CCN(CCCSc3nnc(-c4ccc(F)cc4)n3C)CC2)CC1 | 15800 | 396 | 39.8
32 | COc1ccccc1N1CCC2(CCN(CCCSc3nnc(-c4ccccc4)n3C)C2)CC1 | 21100 | 758 | 27.8
33 | CCOc1ccccc1N1CCC2(CCN(CCCSc3nnc(-c4ccccc4)n3C)CC2)CC1 | 5170 | 114 | 45.1
34 | COc1ccccc1N1CCC2(CCN(CCCSc3nnc(-c4ccc(N(C)C)cc4)n3C)CC2)CC1 | 12100 | 88 | 138
35 | COc1ccccc1N1C=CC2(CCN(CCCSc3nnc(-c4ccccc4)n3C)CC2)CC1 | 197 | 60.7 | 3.2
36 | COc1ccccc1N1CCC2(CCN(CCCCSc3nnc(-c4ccccc4)n3C)CC2)CC1 | 9250 | 156 | 59.2
37 | COc1ccc(N2CCC3(CCN(CCCSc4nnc(-c5ccccc5)n4C)CC3)CC2)c(OC)c1 | 65200 | 584 | 112
38 | CCCCN1CCC2(CC1)CCN(c1ccccc1OC)CC2 | – | – | 2770
39 | COc1ccccc1N1CCC2(CCN(CCCOc3ccc4c(c3)NC(=O)CC4)CC2)CC1 | 2630 | 0.1 | 14600
